Measurements reported in publication PMC7211327 (International Journal of Nanomedicine, 2020).
≈ marks a conversion by molar mass, not a printed value.

Key:
Type in all cases: cell-based
[1] = system: Staphylococcus aureus (ATCC 29213); test: Agar plate diffusion, inhibition zone; settings: ATCC29213, 24 h, read-out: Mean Diameter of Inhibition Zone (IZ)
[2] = system: Pseudomonas aeruginosa (ATCC 27853); test: Paper disk diffusion MIC; settings: ATCC27853, 24 h, read-out: Minimal Inhibitory Concentration (MIC)
How it was run: (§1)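 Paper disk diffusion MIC. Paper disks (12.7 mm) were loaded with test compound at different concentrations, dried and placed on nutrient agar inoculated with the test organism. Growth inhibition was examined after 24 hrs at 37°C. Each test was done three times, and values are the mean ± standard error.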

[3] = system: Pseudomonas aeruginosa (ATCC 27853); test: Agar plate diffusion, inhibition zone; settings: ATCC27853, 24 h, read-out: Mean Diameter of Inhibition Zone (IZ)
[4] = system: MRSA; test: Agar plate diffusion, inhibition zone; settings: Staphylococcus aureus, 24 h, read-out: Mean Diameter of Inhibition Zone (IZ)
[5] = system: Escherichia coli (ATCC 25922); test: Paper disk diffusion MIC; settings: ATCC25922, 24 h, read-out: Minimal Inhibitory Concentration (MIC)
How it was run: as §1

[6] = system: Bacillus subtilis (ATCC 6633); test: Agar plate diffusion, inhibition zone; settings: ATCC6633, 24 h, read-out: Mean Diameter of Inhibition Zone (IZ)
[7] = system: MRSA; test: Paper disk diffusion MIC; settings: Staphylococcus aureus, 24 h, read-out: Minimal Inhibitory Concentration (MIC)
How it was run: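 Bacteria were grown on nutrient agar. Dried 12.7 mm paper disks loaded with a range of test compound concentrations were placed on inoculated agar plates. Growth inhibition was scored after 24 h at 37°C, and each test was replicated three times.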

[8] = system: Escherichia coli (ATCC 25922); test: Agar plate diffusion, inhibition zone; settings: ATCC25922, 24 h, read-out: Mean Diameter of Inhibition Zone (IZ)
[9] = system: Bacillus subtilis (ATCC 6633); test: Paper disk diffusion MIC; settings: ATCC6633, 24 h, read-out: Minimal Inhibitory Concentration (MIC)
How it was run: as §1

[10] = system: Staphylococcus aureus (ATCC 29213); test: Paper disk diffusion MIC; settings: ATCC29213, 24 h, read-out: Minimal Inhibitory Concentration (MIC)
How it was run: as §1

| MIC [2] [µg/mL] | MIC [5] [µg/mL] | MIC [7] [µg/mL] | MIC [9] [µg/mL] | MIC [10] [µg/mL] | SMILES | zone of inhibition at 500 µg/mL [1] [mm] | zone of inhibition at 500 µg/mL [3] [mm] | zone of inhibition at 500 µg/mL [4] [mm] | zone of inhibition at 500 µg/mL [6] [mm] | zone of inhibition at 500 µg/mL [8] [mm] |
| --- | --- | --- | --- | --- | --- | --- | --- | --- | --- | --- |
| 15.6 (≈ 32.5 µM) | 20 (≈ 41.6 µM) | 7.81 (≈ 16.3 µM) | 1.25 (≈ 2.6 µM) | 2.5 (≈ 5.2 µM) | Cc1cccc(NC(=O)CSc2nc3ccccc3c(=O)n2-c2ccc(S(N)(=O)=O)cc2)c1 [Compound 7, 2-((4-Oxo-3-(4-sulfamoylphenyl)-3,4-dihydroquinazolin-2-yl)thio)-N-3-tolylacetamide] | 15 ± 0.07 | 14 ± 0.03 | 10 ± 0.02 | 20 ± 0.21 | 12 ± 0.15 |
| 2.5 (≈ 1.73 µM) | 1.38 (≈ 0.952 µM) | 3.9 (≈ 2.69 µM) | 1.95 (≈ 1.35 µM) | 1.57 (≈ 1.08 µM) | CN[C@H](CC(C)C)C(=O)N[C@H]1C(=O)N[C@@H](CC(N)=O)C(=O)N[C@H]2C(=O)N[C@H]3C(=O)N[C@H](C(=O)N[C@H](C(=O)O)c4cc(O)cc(O)c4-c4cc3ccc4O)[C@H](O)c3ccc(c(Cl)c3)Oc3cc2cc(c3O[C@@H]2O[C@H](CO)[C@@H](O)[C@H](O)[C@H]2O[C@H]2C[C@](C)(N)[C@H](O)[C@H](C)O2)Oc2ccc(cc2Cl)[C@H]1O [Vancomycin, reference compound] | 17 ± 0.11 | 22 ± 0.85 | 14 ± 0.65 | 21 ± 0.4 | 24 ± 0.2 |
|  |  | 20 (≈ 41.6 µM) | 6.31 (≈ 13.1 µM) | 12.5 (≈ 26 µM) | Cc1ccc(NC(=O)CSc2nc3ccccc3c(=O)n2-c2ccc(S(N)(=O)=O)cc2)cc1 [Compound 8, 2-((4-Oxo-3-(4-sulfamoylphenyl)-3,4-dihydroquinazolin-2-yl)thio)-N-4-tolylacetamide] | 23 ± 0.09 |  | 19 ± 0.01 | 26 ± 0.16 |  |
| 62.5 (≈ 141 µM) | 15.6 (≈ 35.2 µM) |  | 31.2 (≈ 70.3 µM) | 62.5 (≈ 141 µM) | CN(C)[C@@H]1C(O)=C(C(N)=O)C(=O)[C@@]2(O)C(O)=C3C(=O)c4c(O)cccc4[C@@](C)(O)[C@H]3C[C@@H]12 [Tetracycline, reference compound] | 25 ± 0.04 | 20 ± 0.1 |  | 25 ± 0.01 | 23 ± 0.31 |

More lines, now with the values behind:

| SMILES | MIC [2] [µg/mL] | MIC [5] [µg/mL] | MIC [7] [µg/mL] | MIC [9] [µg/mL] | MIC [10] [µg/mL] | zone of inhibition at 500 µg/mL [1] [mm] | zone of inhibition at 500 µg/mL [3] [mm] | zone of inhibition at 500 µg/mL [4] [mm] | zone of inhibition at 500 µg/mL [6] [mm] | zone of inhibition at 500 µg/mL [8] [mm] |
| --- | --- | --- | --- | --- | --- | --- | --- | --- | --- | --- |
| O=C(O)c1cn(C2CC2)c2cc(N3CCNCC3)c(F)cc2c1=O [Ciprofloxacin, reference compound] | 3.13 (≈ 9.45 µM) | 1.57 (≈ 4.74 µM) | 1.25 (≈ 3.77 µM) | 0.8 (≈ 2.41 µM) | 0.78 (≈ 2.35 µM) | 27 ± 0.23 | 24 ± 0.47 | 22 ± 0.5 | 29 ± 0.15 | 27 ± 0.98 |
| Cc1ccccc1NC(=O)CSc1nc2ccccc2c(=O)n1-c1ccc(S(N)(=O)=O)cc1 [Compound 6, 2-((4-Oxo-3-(4-sulfamoylphenyl)-3,4-dihydroquinazolin-2-yl)thio)-N-2-tolylacetamide] | 7.5 (≈ 15.6 µM) | 5 (≈ 10.4 µM) |  | 15.6 (≈ 32.5 µM) | 31.2 (≈ 65 µM) | 14 ± 0.03 | 17 ± 0.13 |  | 16 ± 0.1 | 15 ± 0.31 |
| NS(=O)(=O)c1ccc(-n2c(SCC(=O)Nc3ccccc3)nc3ccccc3c2=O)cc1 [Compound 5, 2-((4-Oxo-3-(4-sulfamoylphenyl)-3,4-dihydroquinazolin-2-yl)thio)-N-phenylacetamide] | 20 (≈ 42.9 µM) | 10 (≈ 21.4 µM) | 10 (≈ 21.4 µM) | 2.5 (≈ 5.36 µM) | 1.56 (≈ 3.34 µM) | 22 ± 0.31 | 15 ± 0.21 | 20 ± 0.18 | 25 ± 0.07 | 14 ± 0.23 |
